# Screening data from PubChem BioAssay.
# SUMO1 PPI mod – alters human SUMO1 binding to SIM partners. P63165. SUMO1 binding to a labelled peptide, TR-FRET, 1 h. inhibition, % at 20 µM. 360,000 tested, 0.33% active. AID 602429; in the data active = inhibition above about 37%
# Target sequence (P63165 whole entry, looked up): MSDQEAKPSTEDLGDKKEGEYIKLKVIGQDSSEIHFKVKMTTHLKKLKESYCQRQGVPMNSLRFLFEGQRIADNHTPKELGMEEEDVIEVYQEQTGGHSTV
# STEP block – blocks human striatal-enriched tyrosine phosphatase. recombinant STEP, OMFP fluorogenic substrate, fluorescence. P54829. 360,000 tested, 0.25% active. inhibition, % at 20 µM;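 active = inhibition at 20 µM, scaled per plate between control wells, above about 37%, limit read from the data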;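 note: 0% = DMSO with enzyme and substrate and 100% = substrate only without enzyme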
# Target sequence (P54829 whole entry, looked up): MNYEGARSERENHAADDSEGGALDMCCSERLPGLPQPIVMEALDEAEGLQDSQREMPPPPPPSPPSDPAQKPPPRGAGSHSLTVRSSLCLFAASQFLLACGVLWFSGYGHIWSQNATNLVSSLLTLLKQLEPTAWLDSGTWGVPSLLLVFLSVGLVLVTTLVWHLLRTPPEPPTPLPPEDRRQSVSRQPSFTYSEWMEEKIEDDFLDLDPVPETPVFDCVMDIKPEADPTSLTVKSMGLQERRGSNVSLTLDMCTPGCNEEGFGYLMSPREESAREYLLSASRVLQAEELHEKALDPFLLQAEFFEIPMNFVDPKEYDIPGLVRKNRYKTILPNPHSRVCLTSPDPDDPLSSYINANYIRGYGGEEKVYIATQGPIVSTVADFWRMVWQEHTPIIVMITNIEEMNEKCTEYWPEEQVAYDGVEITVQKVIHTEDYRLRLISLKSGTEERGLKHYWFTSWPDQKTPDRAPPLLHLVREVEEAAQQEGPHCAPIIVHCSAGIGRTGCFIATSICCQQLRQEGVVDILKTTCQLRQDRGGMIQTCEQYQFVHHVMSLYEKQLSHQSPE
#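 Material: STEP (striatal-enriched tyrosine phosphatase) enzyme, cell-free; Compound dosing: 20 µM single dose in 1% DMSO; Technique: fluorescence read at 480 nm ex / 540 nm em; Times: reaction 20 min, ambient temperature; Medium: 50 mM Bis-Tris pH 6.0 with 2.5 mM DTT and 0.005% Tween 20; Also added: OMFP at 25 µM.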
# LMPTP block – LMPTP (human) inhibition; P24666; recombinant LMPTP-A, OMFP fluorogenic substrate, fluorescence intensity; inhibition, % at 20 µM; 360,000 tested, 0.22% active; AID 651560;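 active = compounds that cut the enzyme signal by at least half of the control window in the single-dose screen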;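 note: plate controls were DMSO wells with enzyme plus substrate for no effect and substrate without enzyme for full effect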
#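 Test system – LMPTP-A phosphatase enzyme · Quantity – 0.625 nM LMPTP-A final · Reagent – OMFP substrate, 400 µM final · Dosing – one test concentration per compound, 20 µM, with 3% DMSO overall · Timing – 50 min enzyme reaction at room temperature, protected from light · Detection – fluorescence intensity · Controls – substrate-only low control, DMSO enzyme-plus-substrate high control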
# Scp1 inh – inhibitors of human Scp-1 phosphatase; Q9GZU7; Recombinant Scp1, phosphopeptide, malachite green phosphate absorbance; inhibition, % at 20 µM; 340,000 tested, 0.88% active;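 active = inhibition above about 50% at 20 µM, limit read from the data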;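 note: plate controls were DMSO wells with enzyme for no effect and wells lacking enzyme for full effect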
#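 Test system – truncated SCP-1 phosphatase (76-261aa) · Reagent – Phosphorylated 17-residue peptide substrate · Incubation – 45 min room-temperature reaction, 5 min colour, 30 min stabiliser · Detection – colorimetric phosphate reagent with accelerator and stabiliser, absorbance at 630 nm · Measure – % inhibition at 20 µM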
# DNMT1 block – DNMT1 (human) enzyme inhibition; AID 588458; inhibition (reported as % activation of signal), % at 10 µM; DNMT1 molecular beacon, Hinp1I cleavage, fluorescence; 360,000 tested, 0.83% active; P26358; in the data active = inhibition above about 50%
# Scp-1 conf – confirmation of human Scp-1 phosphatase inhibitors. shares compounds with Scp1 inh. recombinant SCP-1 catalytic domain, phosphate release, malachite green absorbance. inhibition, % at 20 µM. 2,500 tested, 61% active. AID 540281;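 note: plate controls were DMSO with enzyme for no effect and buffer wells lacking enzyme for full effect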
# MG interference – interferes with malachite green readout, flagging false Scp-1 hits; apparent inhibition (interference), % at 20 µM; 2,500 tested, under 10 active; AID 540313; Colorimetric interference counterscreen, malachite green absorbance 630 nm; shares compounds with Scp1 inh;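 note: compounds added after enzyme reaction finished so only phosphate colour detection is probed; plate controls were DMSO wells with completed Scp-1 reaction for no effect and substrate wells lacking enzyme for full effect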
# Scp-1 Tm shift – binds human Scp-1, shifting its melting temperature | 1,500 tested, 25% active | thermal shift relative to vanadate control, % at 40 µM | shares compounds with Scp1 inh | Recombinant SCP1, Sypro Orange thermal shift Tm | AID 540329;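 active = substances whose mean melting-temperature shift, as a percentage of the reference inhibitor's shift, reaches about 5.3%, limit read from the data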;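 note: 0% = Tm of DMSO wells and 100% = Tm with sodium orthovanadate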
# Starred values were filed as active, the others as inactive; . = not tested or not shown. In the library only some 1.7% were active in any assay of this set; here they are far more common.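 Rule for the calls, unless noted: active = inhibition of at least 30% at 20 µM; inactive = the rest.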
SMILES,SUMO1 PPI mod,STEP block,LMPTP block,Scp1 inh,DNMT1 block,Scp-1 conf,MG interference,others
CC(C)(C)CC(=O)Nc1cc2c3c(c1)CC(=O)N3CCC2,-2,-1,-1,3,-7,.,.,
COc1ccc(S(=O)(=O)NCCC(=O)NC2CCCCC2C)cc1[N+](=O)[O-] (centres undefined),-10,9,8,56*,28,46*,-14,Scp-1 Tm shift=5.3*
N=c1c(S(=O)(=O)c2ccc(Cl)cc2)cc2c(=O)n3ccccc3nc2n1Cc1ccco1,-4,5,5,52*,21,4,-1,
CCCC(=O)Nc1ccc2nc(SCC(=O)Nc3nccs3)sc2c1,0,-3,-3,102*,0,1,-4,
Cc1cnn(-c2cc(N/N=C/c3ccccc3)ncn2)c1,-1,-1,1,-9,8,.,.,
Cc1ccc(C(C)NC(=O)c2ccc3c(c2)OCO3)cc1C (centres undefined),1,2,0,-11,0,.,.,
C#CCNC(=O)C[C@@H]1C[C@@]2(C(=O)OCC)CCCC=C2N(Cc2ccc(Cl)cc2Cl)C1=O,11,.,-1,.,.,.,.,
O=C(Nc1ccc2c(c1)C(=O)NC2=O)c1cccc(C(F)(F)F)c1,9,5,-2,88*,26,53*,-11,Scp-1 Tm shift=5
CCc1cc(=O)oc2c(CNCc3c(F)cccc3Cl)c(O)ccc12,6,3,-1,-2,-3,.,.,
Cc1cnc(C(=O)OCC(=O)Nc2cc(Cl)ccc2C#N)cn1,2,-2,0,-15,-4,.,.,
CC(=O)c1ccc(Nc2nc(C(N)C(C)C)cs2)cc1 (centres undefined),-3,1,-1,.,-7,.,.,
Cc1nc(CNC(=O)c2ccccc2OC2CCN(S(C)(=O)=O)CC2)cs1,1,-2,-1,61*,1,-29,-21,
C[C@]12CC[C@H](O)C[C@@H]1CC[C@@H]1[C@@H]2CC[C@@]2(C)[C@H]1CCC(=O)[C@]21CCCO1,1,2,0,82*,3,-19,-16,
COc1cc(/C=C/C(=O)O)cc(S(=O)(=O)NNC(=O)c2cc(C)oc2C)c1OC,4,-1,-1,53*,18,49*,3,Scp-1 Tm shift=-3
CCOC(=O)[C@H]1[C@H]2COc3cc(OC)ccc3[C@@H]2N2C(=O)c3c(C)cc(C)cc3NC(=O)[C@@]12C,1,-1,1,-3,1,.,.,
C[C@H](CO)N1C[C@H](C)[C@@H](CN(C)C(=O)Nc2ccc3c(c2)OCO3)Oc2c(NC(=O)c3ccncc3)cccc2C1=O,0,3,-2,56*,22,5,-15,
Cn1c(=O)c(NC(=O)c2ccccc2)c2n(c1=S)CCCCC2,2,-2,-1,55*,9,36*,-14,Scp-1 Tm shift=-20
O=C(CCS(=O)(=O)c1ccc(Br)cc1)NC1CCCCCC1,7,6,-2,70*,46,69*,-10,Scp-1 Tm shift=-19
COC(=O)/C=C1\SC(=NC(=O)c2ccc(-c3ccccc3)cc2)NC1=O,-2,0,0,-10,14,.,.,
O=C(c1ccc([N+](=O)[O-])cc1)N1CCN(C(=O)C2CCCCC2)CC1,-23,-1,0,-5,2,.,.,
COC(=O)[C@]12CCCCC=C1N(Cc1ccco1)C(=O)[C@H](CC(=O)N1CCC(c3ccccc3)CC1)C2,1,.,2,.,.,.,.,
Cn1cnc(C(=O)N2CCN(C(=O)OC(C)(C)C)CC2)c1C(=O)N1CCN(C(=O)OC(C)(C)C)CC1,0,-3,-1,46,4,.,.,
C[C@@H]1CC=C[C@H]2[C@H]1C(=O)N(Cc1ccccc1)[C@H]2c1ccc(/C=C/c2ccccc2)cc1F,-27,1,5,0,7,.,.,
O=C(O)C1C2C=CC(C2)C1C(=O)N1CCc2ccccc21 (centres undefined),-3,3,0,-5,6,.,.,
COc1ccc(OC)c(/C=N/NC(=O)CC2C(=O)NN=C2C)c1 (centres undefined),-8,-1,0,-2,4,2,-6,
SMILES,SUMO1 PPI mod,STEP block,LMPTP block,Scp1 inh,DNMT1 block,Scp-1 conf,MG interference,others
CCOC(=O)C1CCCN(C(=O)CN2C(=O)c3ccccc3S2(=O)=O)C1 (centres undefined),4,0,-1,-6,3,.,.,
O=C(O)CCCCCCCCCC(=O)c1cccs1,1,0,1,81*,2,-4,-20,
COCCN(C(=O)COC(=O)COc1ccc2c(c1)CCC2)c1c(N)n(Cc2ccccc2)c(=O)[nH]c1=O,6,-3,-1,-1,0,.,.,
CCOC(=O)N1CCN(CC(O)COc2ccccc2[N+](=O)[O-])CC1 (centres undefined),-4,-1,-2,-10,3,.,.,
CC1(C)SC2c3ccccc3C(=O)N2[C@@H]1C(=O)O (some centres undefined),2,-1,-1,-2,1,.,.,
CC(OC(=O)CCCN=C1NS(=O)(=O)c2ccccc21)C(=O)NC1CCCCC1C (centres undefined),-2,0,-1,4,0,.,.,
O=C(NCCc1ccccn1)C1CC(=O)N(Cc2ccccc2Cl)C1 (centres undefined),2,0,0,-7,-4,-25,-15,
COc1ccc(NS(=O)(=O)c2cccc(C(=O)N/N=C/c3c(F)c(F)c(F)c(F)c3F)c2)cc1,-5,0,21,75*,-4,52*,-5,Scp-1 Tm shift=7.3*
O=[N+]([O-])c1nn(-c2ccc(Cl)cc2)n(O)c1=NCc1cccnc1,-28,1,2,-8,-2,.,.,
CCc1ccccc1NC(=O)C1CCCN1S(=O)(=O)c1ccc2c(c1)n(C)c(=O)c(=O)n2C (centres undefined),6,-1,-2,-7,1,.,.,
CSCCC(NS(=O)(=O)c1ccc2c(c1)oc(=O)n2C)C(=O)NC1CCN(Cc2ccccc2)CC1 (centres undefined),5,-2,0,-7,-1,.,.,
COC(=O)[C@]12CCCCC=C1N(Cc1ccccc1)C(=O)[C@H](CC(=O)N1CCCCC1)C2,-3,.,-3,.,.,.,.,
CCCCN(CCCC)S(=O)(=O)c1ccc(NC(=O)Cc2cccs2)cc1,-2,2,5,54*,25,58*,-17,Scp-1 Tm shift=7.6*
